Columns and labels:
Format in all cases: functional
[1] = tested on: OVCAR-3; assay: Cytostatic activity against human OVCAR3 cells
Procedure, shortened: (§1)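 NCI-60 human tumor cell line screen run by the US National Cancer Institute under the NIH Developmental Therapeutics Program protocol. A single-dose prescreen at 10 µM came first. Selected compounds then went into the 5-dose assay. Cytostatic activity is reported as GI50 (µM).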

[2] = tested on: T47D; assay: Cytostatic activity against human T47D cells
Procedure, shortened: (§2)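 Human tumour cell lines from the NCI-60 panel, tested at the US National Cancer Institute under the NIH Developmental Therapeutics Program protocol. A single-dose prescreen at 10 µM came first. Selected compounds then went to a 5-dose assay, which gave GI50 and TGI values in µM.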

[3] = tested on: HCT-116; assay: Cytostatic activity against human HCT116 cells; procedure, shortened: as §1
[4] = tested on: CAKI-1; assay: Cytostatic activity against human Caki1 cells; procedure, shortened: as §1
[5] = tested on: M14; assay: Cytostatic activity against human M14 cells; procedure, shortened: as §1
[6] = tested on: HT-29; assay: Cytostatic activity against human HT-29 cells; procedure, shortened: as §1
[7] = tested on: HCT-15; assay: Cytostatic activity against human HCT15 cells; procedure, shortened: as §1
[8] = tested on: OVCAR-5; assay: Cytostatic activity against human OVCAR5 cells; procedure, shortened: as §1
[9] = tested on: SK-MEL-2; assay: Cytostatic activity against human SK-MEL-2 cells; procedure, shortened: as §1
[10] = tested on: HOP-62; assay: Cytostatic activity against human HOP62 cells; procedure, shortened: as §1
[11] = tested on: SR; assay: Cytostatic activity against human SR cells; procedure, shortened: as §2
[12] = tested on: K562; assay: Cytostatic activity against human K562 cells; procedure, shortened: as §1
[13] = tested on: MDA-MB-468; assay: Cytostatic activity against human MDA-MB-468 cells; procedure, shortened: as §1
[14] = tested on: SK-MEL-28; assay: Cytostatic activity against human SK-MEL-28 cells; procedure, shortened: as §1
[15] = tested on: CCRF-CEM; assay: Cytostatic activity against human CCRF-CEM cells; procedure, shortened: as §1
[16] = tested on: SNB-19; assay: Cytostatic activity against human SNB19 cells; procedure, shortened: as §1
[17] = tested on: OVCAR-4; assay: Cytostatic activity against human OVCAR4 cells; procedure, shortened: as §1
[18] = Cytostatic activity against human […] cells; procedure, shortened: as §1
[19] = tested on: IGROV-1; assay: Cytostatic activity against human IGROV1 cells; procedure, shortened: as §1
[20] = tested on: PC-3; assay: Cytostatic activity against human PC3 cells; procedure, shortened: as §1
[21] = tested on: U-251; assay: Cytostatic activity against human U251 cells; procedure, shortened: as §2
[22] = tested on: UACC-257; assay: Cytostatic activity against human UACC257 cells; procedure, shortened: as §2
[23] = tested on: NCI-H522; assay: Cytostatic activity against human NCI-H522 cells; procedure, shortened: as §1
[24] = tested on: LOX IMVI; assay: Cytostatic activity against human LOXIMVI cells; procedure, shortened: as §1
[25] = tested on: HL-60(TB); assay: Cytostatic activity against human HL-60(TB) cells
Procedure, shortened: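 NCI-60 panel screen run per the NIH Developmental Therapeutics Program protocol. Agents first went through a one-dose test at 10 µM. Selected compounds were then run in a 5-dose assay, from which GI50 and TGI values were derived.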

[26] = tested on: SK-MEL-5; assay: Cytostatic activity against human SK-MEL-5 cells; procedure, shortened: as §1
[27] = tested on: ACHN; assay: Cytostatic activity against human ACHN cells; procedure, shortened: as §1
[28] = tested on: NCI-H322M; assay: Cytostatic activity against human NCI-H322M cells; procedure, shortened: as §1
[29] = tested on: SF-295; assay: Cytostatic activity against human SF295 cells; procedure, shortened: as §1
[30] = tested on: SF-539; assay: Cytostatic activity against human SF539 cells; procedure, shortened: as §1
[31] = tested on: UACC-62; assay: Cytostatic activity against human UACC62 cells; procedure, shortened: as §2
[32] = tested on: MDA-MB-231; assay: Cytostatic activity against human MDA-MB-231/ATCC cells; procedure, shortened: as §1
[33] = tested on: SN12C; assay: Cytostatic activity against human SN12C cells; procedure, shortened: as §1
[34] = tested on: MCF7; assay: Cytostatic activity against human MCF7 cells; procedure, shortened: as §1
[35] = tested on: RXF 393; assay: Cytostatic activity against human RXF393 cells; procedure, shortened: as §1
[36] = tested on: EKVX; assay: Cytostatic activity against human EKVX cells; procedure, shortened: as §1
[37] = tested on: NCI-H226; assay: Cytostatic activity against human NCI-H226 cells; procedure, shortened: as §1
[38] = tested on: A498; assay: Cytostatic activity against human A498 cells; procedure, shortened: as §1
[39] = tested on: TK-10; assay: Cytostatic activity against human TK10 cells; procedure, shortened: as §2
[40] = tested on: MOLT-4; assay: Cytostatic activity against human MOLT4 cells; procedure, shortened: as §1
[41] = tested on: DU-145; assay: Cytostatic activity against human DU145 cells; procedure, shortened: as §1
[42] = tested on: HOP-92; assay: Cytostatic activity against human HOP92 cells; procedure, shortened: as §1
[43] = tested on: Malme-3M; assay: Cytostatic activity against human MALME-3M cells; procedure, shortened: as §1
[44] = tested on: COLO 205; assay: Cytostatic activity against human COLO205 cells; procedure, shortened: as §1
[45] = tested on: NCI-H460; assay: Cytostatic activity against human NCI-H460 cells; procedure, shortened: as §1
[46] = tested on: A549; assay: Cytostatic activity against human A549/ATCC cells; procedure, shortened: as §1
[47] = tested on: SF-268; assay: Cytostatic activity against human SF268 cells; procedure, shortened: as §1
[48] = tested on: NCI-H23; assay: Cytostatic activity against human NCI-H23 cells; procedure, shortened: as §1
[49] = tested on: KM12; assay: Cytostatic activity against human KM12 cells; procedure, shortened: as §1
[50] = tested on: NCI/ADR-RES; assay: Cytostatic activity against human NCI-ADR-RES cells; procedure, shortened: as §1
[51] = tested on: MDA-MB-435; assay: Cytostatic activity against human MDA-MB-435 cells; procedure, shortened: as §1
[52] = tested on: UO-31; assay: Cytostatic activity against human UO31 cells; procedure, shortened: as §2
[53] = tested on: SNB-75; assay: Cytostatic activity against human SNB75 cells; procedure, shortened: as §2
[54] = tested on: Hs-578T; assay: Cytostatic activity against human Hs 578T cells; procedure, shortened: as §1
[55] = tested on: SW-620; assay: Cytostatic activity against human SW620 cells; procedure, shortened: as §2
[56] = tested on: OVCAR-8; assay: Cytostatic activity against human OVCAR8 cells; procedure, shortened: as §1
[57] = tested on: HCC 2998; assay: Cytostatic activity against human HCC2998 cells; procedure, shortened: as §1

SMILES: N=C(NO)NS(=O)(=O)c1cc(-c2nnc(-c3ccc(Cl)cc3)s2)c(Cl)cc1SCc1ccccc1
- GI50 [1]: 1.67 µM
- TGI [1]: 3.12 µM
- GI50 [2]: 2.07 µM
- TGI [2]: 4.81 µM
- GI50 [3]: 1.56 µM
- TGI [3]: 3.11 µM
- GI50 [4]: 2.27 µM
- TGI [4]: 4.67 µM
- GI50 [5]: 1.68 µM
- TGI [5]: 3.2 µM
- GI50 [6]: 1.67 µM
- TGI [6]: 3.13 µM
- GI50 [7]: 1.57 µM
- TGI [7]: 3.17 µM
- GI50 [8]: 1.6 µM
- TGI [8]: 3.02 µM
- GI50 [9]: 1.75 µM
- TGI [9]: 3.5 µM
- GI50 [10]: 2.05 µM
- TGI [10]: 3.98 µM
- GI50 [11]: 1.45 µM
- TGI [11]: 4.2 µM
- GI50 [12]: 2.23 µM
- TGI [12]: 6.31 µM
- GI50 [13]: 1.52 µM
- TGI [13]: 2.85 µM
- GI50 [14]: 1.91 µM
- TGI [14]: 3.47 µM
- GI50 [15]: 0.84 µM
- TGI [15]: 3.83 µM
- GI50 [16]: 1.74 µM
- TGI [16]: 3.42 µM
- GI50 [17]: 1.65 µM
- TGI [17]: 4.01 µM
- GI50 [18]: 1.74 µM
- TGI [18]: 4.34 µM
- GI50 [19]: 2.57 µM
- TGI [19]: 5.38 µM
- GI50 [20]: 1.74 µM
- TGI [20]: 3.27 µM
- GI50 [21]: 1.54 µM
- TGI [21]: 3.09 µM
- GI50 [22]: 2.1 µM
- TGI [22]: 4.05 µM
- GI50 [23]: 1.67 µM
- TGI [23]: 3.41 µM
- GI50 [24]: 1.68 µM
- TGI [24]: 3.47 µM
- GI50 [25]: 1.78 µM
- TGI [25]: 4.53 µM
- GI50 [26]: 1.58 µM
- TGI [26]: 3.05 µM
- GI50 [27]: 1.71 µM
- TGI [27]: 3.15 µM
- GI50 [28]: 1.93 µM
- TGI [28]: 3.99 µM
- GI50 [29]: 2.21 µM
- TGI [29]: 4.65 µM
- GI50 [30]: 1.97 µM
- TGI [30]: 3.9 µM
- GI50 [31]: 2.02 µM
- TGI [31]: 3.76 µM
- GI50 [32]: 2.07 µM
- TGI [32]: 4.79 µM
- GI50 [33]: 1.67 µM
- TGI [33]: 3.2 µM
- GI50 [34]: 1.57 µM
- TGI [34]: 3.03 µM
- GI50 [35]: 1.66 µM
- TGI [35]: 3.04 µM
- GI50 [36]: 1.99 µM
- TGI [36]: 4.12 µM
- GI50 [37]: 2.07 µM
- TGI [37]: 4.05 µM
- GI50 [38]: 1.75 µM
- TGI [38]: 5.55 µM
- GI50 [39]: 1.87 µM
- TGI [39]: 3.43 µM
- GI50 [40]: 1.25 µM
- TGI [40]: 3.57 µM
- GI50 [41]: 1.73 µM
- TGI [41]: 3.1 µM
- GI50 [42]: 2.76 µM
- TGI [42]: 7.42 µM
- GI50 [43]: 1.96 µM
- TGI [43]: 4.03 µM
- GI50 [44]: 1.89 µM
- TGI [44]: 3.74 µM
- GI50 [45]: 1.73 µM
- TGI [45]: 3.49 µM
- GI50 [46]: 2.25 µM
- TGI [46]: 5.64 µM
- GI50 [47]: 1.9 µM
- TGI [47]: 4.21 µM
- GI50 [48]: 1.7 µM
- TGI [48]: 3.73 µM
- GI50 [49]: 1.75 µM
- TGI [49]: 3.33 µM
- GI50 [50]: 7.39 µM
- GI50 [51]: 2.11 µM
- TGI [51]: 4.17 µM
- GI50 [52]: 1.99 µM
- TGI [52]: 4.68 µM
- GI50 [53]: 1.49 µM
- TGI [53]: 3.18 µM
- GI50 [54]: 2.51 µM
- TGI [54]: 7.26 µM
- GI50 [55]: 1.47 µM
- TGI [55]: 3.07 µM
- GI50 [56]: 2.03 µM
- TGI [56]: 4.3 µM
- GI50 [57]: 1.81 µM
- TGI [57]: 3.42 µM

From ChEMBL document CHEMBL2062469, “1-(2-Mercaptobenzenesulfonyl)-3-hydroxyguanidines--novel potent antiproliferatives, synthesis and in vitro biological activity” (2012)
